Experimental data reported in ChEMBL document CHEMBL1150779, “Triazolopyrimidine-based dihydroorotate dehydrogenase inhibitors with potent and selective activity against the malaria parasite Plasmodium falciparum” (J Med Chem, 2008).

Tests used:
[1] = target: T1, Dihydroorotate dehydrogenase (Plasmodium falciparum, UniProt Q54A96); assay: Inhibition of Plasmodium falciparum DHODH assessed as reduction of 2,6-dichloroindophenol by stopped flow spectroscopy
T1 sequence (Q54A96 whole entry): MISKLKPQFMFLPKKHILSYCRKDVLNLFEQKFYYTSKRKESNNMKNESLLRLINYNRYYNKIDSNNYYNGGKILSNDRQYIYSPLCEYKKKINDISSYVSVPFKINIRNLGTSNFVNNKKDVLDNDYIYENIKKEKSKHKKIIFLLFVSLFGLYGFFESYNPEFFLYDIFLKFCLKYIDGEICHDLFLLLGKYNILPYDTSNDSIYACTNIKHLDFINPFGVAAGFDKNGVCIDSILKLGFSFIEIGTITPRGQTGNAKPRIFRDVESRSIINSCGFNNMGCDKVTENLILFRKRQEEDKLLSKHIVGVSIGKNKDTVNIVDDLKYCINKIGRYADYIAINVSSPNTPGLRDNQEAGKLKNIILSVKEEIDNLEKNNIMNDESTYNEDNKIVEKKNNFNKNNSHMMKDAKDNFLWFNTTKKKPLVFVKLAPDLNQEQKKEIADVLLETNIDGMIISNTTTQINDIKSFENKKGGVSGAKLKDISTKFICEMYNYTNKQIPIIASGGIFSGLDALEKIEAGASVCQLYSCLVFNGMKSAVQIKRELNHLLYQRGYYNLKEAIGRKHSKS
Summary of the method: (§1)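 Truncated soluble enzyme expressed in E. coli. Steady-state assay: DCIP (0.12 mM) reduction at 600 nm, 5–10 nM enzyme, 0.2 mM L-dihydroorotate, 0.02 mM CoQD, in 100 mM HEPES pH 8.0, 150 mM NaCl, 10% glycerol, 0.1% Triton, 20°C.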

[2] = target: Dihydroorotate dehydrogenase (quinone), mitochondrial (Homo sapiens, UniProt Q02127); assay: Inhibition of human DHODH assessed as reduction of 2,6-dichloroindophenol by stopped flow spectroscopy
Chain of Dihydroorotate dehydrogenase (quinone), mitochondrial (Q02127 whole entry): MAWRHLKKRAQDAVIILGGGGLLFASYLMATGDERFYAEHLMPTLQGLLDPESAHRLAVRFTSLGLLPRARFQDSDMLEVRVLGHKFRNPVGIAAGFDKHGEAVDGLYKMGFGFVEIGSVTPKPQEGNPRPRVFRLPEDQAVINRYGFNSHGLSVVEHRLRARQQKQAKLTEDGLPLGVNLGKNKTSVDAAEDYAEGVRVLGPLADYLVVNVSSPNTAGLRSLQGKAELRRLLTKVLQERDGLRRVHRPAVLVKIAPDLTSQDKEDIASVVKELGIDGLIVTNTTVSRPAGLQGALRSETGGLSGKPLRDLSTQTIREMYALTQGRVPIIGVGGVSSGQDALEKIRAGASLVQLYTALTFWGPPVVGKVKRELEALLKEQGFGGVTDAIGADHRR
Summary of the method: as §1, with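 “20°C. CoQ-independent oxidase background subtracted; triplicate points per concentration; IC50 from curve fit, ≥2 experiments.” for “20°C.”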

Plasmodium falciparum [3] = assay: Antiplasmodial activity against Plasmodium falciparum 3D7 in erythrocytes as [3H]hypoxanthine uptake; assay type: functional, organism-based
Summary of the method: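 Parasites grown in RPMI-1640 with 20% human type A+ plasma and 2% (w/v) red blood cells; drug-treated infected erythrocytes assayed for [3H]-hypoxanthine uptake. Triplicate points over a range of inhibitor concentrations; EC50 from fit of % proliferation to a Hill-type equation; reported values average at least 2 independent experiments.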

Plasmodium falciparum [4] = assay: Antiplasmodial activity against Plasmodium falciparum Dd2 in erythrocytes as [3H]hypoxanthine uptake; conditions: Dd2, 3 h
Plasmodium falciparum [5] = assay: Antiplasmodial activity against Plasmodium falciparum K1 in erythrocytes as [3H]hypoxanthine uptake; conditions: K1, 3 h
Plasmodium falciparum [6] = assay: Antiplasmodial activity against Plasmodium falciparum D6 in erythrocytes as [3H]hypoxanthine uptake; conditions: D6, 3 h
L1210 = assay: Cytotoxicity against mouse L1210 cells
Plasmodium falciparum [7] = assay: Antiplasmodial activity against Plasmodium falciparum HB3 in erythrocytes as [3H]hypoxanthine uptake; conditions: HB3, 3 h
Plasmodium falciparum [8] = assay: Antiplasmodial activity against Plasmodium falciparum FCR3 in erythrocytes as [3H]hypoxanthine uptake; conditions: FCR3, 3 h

Structure (SMILES)	IC50 [1]	IC50 [2]	IC50 (Plasmodium falciparum [3])	EC50 (Plasmodium falciparum [4])	EC50 (Plasmodium falciparum [5])	EC50 (Plasmodium falciparum [6])	EC50 (Plasmodium falciparum [7])	EC50 (Plasmodium falciparum [8])	EC50 (L1210)
Cc1cc(Nc2ccc3ncccc3c2)n2ncnc2n1	1.2 µM	> 200 µM	2.2 µM						
Cc1cc(Nc2ccc3c(=O)cc(C)oc3c2)n2ncnc2n1	2 µM	> 200 µM	0.41 µM						
Cc1cc(N(Cc2ccccc2)c2ccc3ccccc3c2)n2ncnc2n1	93 µM	> 200 µM	35 µM						
Cc1nc2ncnn2c(Nc2ccc3ccccc3c2)c1C	0.16 µM	> 200 µM	0.55 µM						
Cc1cc(Nc2ccc3cc4ccccc4cc3c2)n2ncnc2n1	0.056 µM	> 200 µM	0.19 µM						
Cc1cc(Nc2cnc3ccccc3c2)n2ncnc2n1	1.7 µM	> 200 µM	1.6 µM						
Cc1cc(N(C)c2ccc3ccccc3c2)n2ncnc2n1	3 µM	> 200 µM	16 µM						
FC(F)(F)c1cc(Nc2ccc3ccccc3c2)n2ncnc2n1	0.21 µM	> 200 µM	3.3 µM						

Further lines, with some results ahead:

IC50 [1]	IC50 [2]	IC50 (Plasmodium falciparum [3])	EC50 (Plasmodium falciparum [4])	EC50 (Plasmodium falciparum [5])	EC50 (Plasmodium falciparum [6])	EC50 (Plasmodium falciparum [7])	EC50 (Plasmodium falciparum [8])	Structure (SMILES)	EC50 (L1210)
0.19 µM	> 200 µM	0.31 µM						CCc1cc(Nc2ccc3ccccc3c2)n2ncnc2n1	
0.33 µM	> 200 µM	1.7 µM						Cc1cc(Nc2cc3ccccc3cc2O)n2ncnc2n1	
> 100 µM	> 200 µM	> 100 µM						Cc1cc(Nc2ccccc2)n2ncnc2n1	
	> 200 µM	0.079 µM	0.14 µM	0.14 µM	0.058 µM	0.1 µM	0.18 µM	Cc1cc(Nc2ccc3ccccc3c2)n2ncnc2n1	> 10 µM
> 200 µM	> 200 µM	> 50 µM						Cc1cc(Nc2ccc(C(N)=O)cc2)n2ncnc2n1	
45 µM	> 200 µM	4.4 µM						Cc1cc(Nc2cccc3ccccc23)n2ncnc2n1	
